# Source: PMC3040319 (Pharmaceutical Research, 2010)
# Marks after values point to notes of the source that are not given here.
# Key:
# [1] = target: T1, mouse Oct1 (Mus musculus, UniProt O08966); experiment: Cellular accumulation of platinum in HEK-mOct1 cells; assay type: in vitro ADME; settings: 10 μM, 1 h
# T1 sequence (O08966 1-556): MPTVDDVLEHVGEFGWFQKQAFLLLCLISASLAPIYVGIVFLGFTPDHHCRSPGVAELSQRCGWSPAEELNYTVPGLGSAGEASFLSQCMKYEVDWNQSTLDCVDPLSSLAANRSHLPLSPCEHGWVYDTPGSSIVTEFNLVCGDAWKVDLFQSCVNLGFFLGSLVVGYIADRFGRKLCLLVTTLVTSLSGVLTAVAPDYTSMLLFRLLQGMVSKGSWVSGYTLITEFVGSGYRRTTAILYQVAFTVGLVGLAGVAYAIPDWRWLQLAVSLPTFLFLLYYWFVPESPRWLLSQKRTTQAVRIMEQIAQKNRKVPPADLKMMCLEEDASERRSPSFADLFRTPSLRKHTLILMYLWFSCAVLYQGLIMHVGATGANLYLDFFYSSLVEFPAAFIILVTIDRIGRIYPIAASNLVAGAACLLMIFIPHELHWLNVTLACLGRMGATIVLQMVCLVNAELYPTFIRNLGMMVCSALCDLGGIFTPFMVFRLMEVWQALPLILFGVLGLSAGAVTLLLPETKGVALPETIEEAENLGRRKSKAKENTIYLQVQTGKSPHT
# Outline: (§1)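 HEK293 cells stably carrying full-length mouse Oct1 cDNA in pcDNA5/FRT, selected with hygromycin B; the human OCT1 line's construct is not described. Cells grown in DMEM H21 with 10% FBS at 37°C, 5% CO2. Exposed to 10 μM test compound in serum-free medium for 1 h, then washed 3× with ice-cold PBS. Digested in 70% nitric acid at 65°C for ≥2.5 h. Pt measured by ICP-MS, normalised to BCA protein.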
# [2] = test system: HEK-MOCK cells; experiment: Cellular accumulation of platinum in HEK-MOCK cells; assay type: in vitro ADME, human; settings: 10 μM, 1 h
# Outline: as §1
# [3] = Plasma platinum pharmacokinetics in Oct1+/+ and Oct1-/- mice; assay type: in vivo, mouse; settings: single i.v. 8 mg/kg
# Outline: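 Male FVB Oct1+/+ and Oct1-/- mice (8 weeks) received a single tail-vein dose of 8 mg/kg in saline. Heparinised plasma was taken by heart puncture at 15 and 30 min and at 1, 2, 3, 4, 8, 10, 24 and 48 h. Total Pt in 5 μl plasma and in urine was measured by ICP-MS. Parameters (Vss, CL, renal CL) came from two-compartment analysis.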
# [4] = test system: Kim-1; experiment: Renal Kim-1 mRNA by qRT-PCR in the CDPCP toxicity study; assay type: in vivo, mouse; settings: i.v. once weekly for 3 weeks
# Outline: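 Same weekly ×3 tail-vein regimen with saline controls; kidneys were harvested 24 h after the last dose. Kidney RNA was extracted with Trizol and DNase I-treated, then reverse-transcribed. Taqman qRT-PCR for Kim-1 used GAPDH as internal control: 95°C 20 s, then 40 cycles of 95°C 3 s and 60°C 30 s. Results expressed as fold over saline.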
# [5] = target: T2, human OCT1 (Homo sapiens, UniProt O15245); experiment: Cellular accumulation of platinum in HEK-hOCT1 cells; assay type: in vitro ADME; settings: 10 μM, 1 h
# T2 sequence (O15245 1-554): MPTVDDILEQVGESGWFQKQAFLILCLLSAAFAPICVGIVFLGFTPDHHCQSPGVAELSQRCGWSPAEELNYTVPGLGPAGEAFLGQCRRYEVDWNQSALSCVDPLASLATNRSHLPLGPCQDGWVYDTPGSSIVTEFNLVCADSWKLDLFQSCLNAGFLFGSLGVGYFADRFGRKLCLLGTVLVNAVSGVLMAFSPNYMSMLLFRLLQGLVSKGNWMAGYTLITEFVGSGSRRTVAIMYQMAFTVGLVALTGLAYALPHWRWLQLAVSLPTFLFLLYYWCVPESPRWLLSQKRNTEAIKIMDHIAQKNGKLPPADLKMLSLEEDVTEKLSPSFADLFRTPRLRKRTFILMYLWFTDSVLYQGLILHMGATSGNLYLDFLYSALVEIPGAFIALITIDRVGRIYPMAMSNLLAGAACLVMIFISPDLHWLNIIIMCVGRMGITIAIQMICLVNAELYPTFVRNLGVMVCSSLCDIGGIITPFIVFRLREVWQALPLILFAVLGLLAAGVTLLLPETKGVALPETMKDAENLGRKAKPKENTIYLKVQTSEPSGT
# Outline: as §1
# [6] = Tissue accumulation of platinum in Oct1+/+ and Oct1-/- mice; assay type: in vivo, mouse; settings: for Brain Normalized platinum / Heart Normalized platinum / Intestine Normalized platinum / Kidney Normalized platinum / Liver Normalized platinum / Muscle Normalized platinum: divided by plasma concentration
# Outline: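 Male FVB Oct1+/+ and Oct1-/- mice (8 weeks) were given 8 mg/kg in saline i.v. by tail vein and killed 1 h later. Liver, kidney, heart, lung, brain, intestine, spleen and muscle were snap-frozen. Total Pt was measured by ICP-MS in 10–30 mg tissue and reported as nmol/g tissue; plasma was reported in μM.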
# [7] = test system: genomic DNA; experiment: Platinum-DNA adduct formation in primary mouse hepatocytes; assay type: cell-based
# Outline: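 Attached wild-type or Oct1-/- mouse hepatocytes were exposed to 10 μM test compound for 1 h at 37°C in serum-free medium, with or without OCT1 inhibitor. Cells were then washed with ice-cold PBS. Genomic DNA was kit-purified. DNA-bound Pt was measured by ICP-MS, and DNA by A260 from the same preparation. Adduct level expressed as pmol Pt/μg DNA.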
# [8] = OCT1 KO mice, 1 h after IV 8 mg/kg
# [9] = OCT1 WT mice, 1 h after IV 8 mg/kg
smiles,measurement,setting,value
"[NH3+][Pt-2]([NH3+])([Cl])[n+]1ccccc1 (stereo not drawn) [CDPCP, cis-diammine(pyridine)chloroplatinum(II)]",uptake of platinum,[1]; HEK-mOct1 cells,1470 ± 66.6 pmol/mg protein/hr
same,"uptake of platinum, fold greater than in HEK-MOCK cells",[1]; HEK-mOct1 vs HEK-MOCK,53 fold
same,uptake of platinum,[2],27.4 ± 7.43 pmol/mg protein/hr
same,contribution of renal clearance to total clearance of platinum from plasma,[3]; both Oct1+/+ and Oct1-/- mice,about 50%
same,"volume of distribution, Oct1 wild-type as fold of Oct1-/-",[3],1.77 fold
same,"renal mRNA levels of Kim-1, fold over saline control",[4]; Oct1+/+ mice,19.3 fold
same,"renal mRNA levels of Kim-1, fold over saline control",[4]; Oct1-/- mice,117 fold
same,uptake of platinum,[5],852 ± 135 pmol/mg protein/hr
same,"total platinum in plasma, fold higher in Oct1-/- than wild-type mice",[6]; 1 h after 8 mg/kg,1.3 fold
same,"Brain Absolute platinum, OCT1 WT/KO ratio",[6]; 1 h after IV 8 mg/kg,0.9
same,"Brain Normalized platinum, OCT1 WT/KO ratio",[6]; 1 h after IV 8 mg/kg,1.2
same,"Heart Absolute platinum, OCT1 WT/KO ratio",[6]; 1 h after IV 8 mg/kg,0.6**
same,"Heart Normalized platinum, OCT1 WT/KO ratio",[6]; 1 h after IV 8 mg/kg,0.8*
same,"Intestine Absolute platinum, OCT1 WT/KO ratio",[6]; 1 h after IV 8 mg/kg,2.8*
same,"Kidney Absolute platinum, OCT1 WT/KO ratio",[6]; 1 h after IV 8 mg/kg,0.7*
same,"Kidney Normalized platinum, OCT1 WT/KO ratio",[6]; 1 h after IV 8 mg/kg,1.0
same,"Liver Absolute platinum, OCT1 WT/KO ratio",[6]; 1 h after IV 8 mg/kg,2.1**
same,"Muscle Absolute platinum, OCT1 WT/KO ratio",[6]; 1 h after IV 8 mg/kg,0.8*
same,"Muscle Normalized platinum, OCT1 WT/KO ratio",[6]; 1 h after IV 8 mg/kg,1.0
same,"Plasma platinum, OCT1 WT/KO ratio",[6]; 1 h after IV 8 mg/kg,0.8**
same,Brain Absolute platinum,[6]; [8],0.487 ± 0.128 pmol/g tissue
same,Heart Absolute platinum,[6]; [8],15.4 ± 1.83 pmol/g tissue
same,Intestine Absolute platinum,[6]; [8],32.3 ± 14.2 pmol/g tissue
same,Kidney Absolute platinum,[6]; [8],44.3 ± 11.5 pmol/g tissue
same,Liver Absolute platinum,[6]; [8],38.2 ± 8.51 pmol/g tissue
same,Muscle Absolute platinum,[6]; [8],2.08 ± 0.292 pmol/g tissue
same,Plasma platinum,[6]; [8],17.2 ± 2.11 µM
same,Brain Normalized platinum,[6]; [8],0.0282 ± 0.00518 ml/g tissue
same,Heart Normalized platinum,[6]; [8],0.898 ± 0.0813 ml/g tissue
same,Intestine Normalized platinum,[6]; [8],1.84 ± 0.571 ml/g tissue
same,Kidney Normalized platinum,[6]; [8],2.47 ± 0.552 ml/g tissue
same,Liver Normalized platinum,[6]; [8],2.23 ± 0.440 ml/g tissue
same,Muscle Normalized platinum,[6]; [8],0.122 ± 0.0201 ml/g tissue
same,Brain Absolute platinum,[6]; [9],0.436 ± 0.116 pmol/g tissue
same,Heart Absolute platinum,[6]; [9],9.77 ± 1.20 pmol/g tissue
same,Intestine Absolute platinum,[6]; [9],90.9 ± 28.0 pmol/g tissue
same,Kidney Absolute platinum,[6]; [9],32.1 ± 2.93 pmol/g tissue
same,Liver Absolute platinum,[6]; [9],81.8 ± 9.31 pmol/g tissue
same,Muscle Absolute platinum,[6]; [9],1.62 ± 0.144 pmol/g tissue
same,Plasma platinum,[6]; [9],13.5 ± 1.72 µM
same,Brain Normalized platinum,[6]; [9],0.0328 ± 0.0114 ml/g tissue
same,Heart Normalized platinum,[6]; [9],0.725 ± 0.0747 ml/g tissue
same,Intestine Normalized platinum,[6]; [9],7.13 ± 2.47 ml/g tissue
same,Kidney Normalized platinum,[6]; [9],2.40 ± 0.374 ml/g tissue
same,Liver Normalized platinum,[6]; [9],6.09 ± 0.792 ml/g tissue
same,Muscle Normalized platinum,[6]; [9],0.121 ± 0.0118 ml/g tissue
same,"platinum-DNA adduct level, fold greater in wild-type than Oct1-/-","[7]; 10 μM, 1 h",2.4 fold
same,platinum-DNA adduct level,"[7]; hepatocytes from Oct1-/- mice, 10 μM, 1 h",0.0351 ± 0.00344 pmol/μg DNA
same,platinum-DNA adduct level,"[7]; hepatocytes from Oct1-/- mice, 10 μM, 1 h, disopyramide 150 μM",0.0338 ± 0.00798 pmol/μg DNA
same,platinum-DNA adduct level,"[7]; hepatocytes from Oct1 wild-type mice, 10 μM, 1 h",0.0857 ± 0.0232 pmol/μg DNA
same,platinum-DNA adduct level,"[7]; hepatocytes from Oct1 wild-type mice, 10 μM, 1 h, disopyramide 150 μM",0.0233 ± 0.00847 pmol/μg DNA
same,fold decrease in platinum-DNA adduct formation by disopyramide,"[7]; hepatocytes from Oct1 wild-type mice, disopyramide 150 μM",3.7 fold
